# Screening results deposited in PubChem BioAssay by several laboratories.
# This is a sample that favours compounds with a hit; in the whole collection about 2.3% have one here.
# CAL PDZ FP-1 – blocks peptide binding to the human CAL PDZ domain; Q9HD26; purified CAL PDZ, TMR-peptide fluorescence polarization, 1 h; inhibition, % at 24.9 µM; 300,000 compounds, 0.92% hits;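 active means mean inhibition of at least 30% with at least half of replicates also reaching 30%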;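 further: 0% = DMSO neutral control and 100% = excess unlabeled competitor peptide PRC23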
# CAL PDZ FP-2 – human CAL PDZ-peptide interaction inhibition; Q9HD26; inhibition, % at 20 µM; 330,000 compounds, 0.02% hits; AID 504414; purified CAL PDZ, TMR-peptide fluorescence polarization, 1 h;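 active means highest replicate inhibition of at least 40%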;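 further: plate controls were DMSO neutral control wells for no effect and unlabeled competitor peptide control wells for full effect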
#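 Read-out basis: mP drop reported as inhibition | Assay system: Tagged CAL PDZ protein CerCALP, purified | Benchmarks: Unlabelled peptide for full inhibition, DMSO wells as neutral | Schedule: 1 h incubation at room temperature before polarization reading | Buffer or medium: Sodium phosphate/NaCl buffer pH 7.4 with TCEP, IgG, Thesit | Doses: Single point, 20 µM | Measured by: Fluorescence polarization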
# SR-BI DiI-HDL act – SR-BI HDL lipid transfer activation | CHO ldlA[mSR-BI] cells, DiI-HDL uptake fluorescence, 3 h; 100 = double the neutral-control signal | activation, % at 12.5 µM | 320,000 compounds, 0.096% hits | AID 504775;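 active means mean replicate activation of at least 60% and every replicate at or above 60%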;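 further: 0% = median plate neutral-control signal and 100% = twice that signal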
#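 system = CHO ldlA[mSR-BI] cells, LDL receptor-null, SR-BI overexpressing | medium = Ham's F12 with 0.5% BSA, HEPES 25 mM, pH 7.4 | probe or stimulus = DiI-HDL 10 µg/mL | compound dosing = single-point compound dose | incubation = compound exposure 3 h, 37 °C | technique = DiI fluorescence, bottom read | read-out = cell-associated DiI fluorescence as measure of HDL uptake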
# SR-BI HDL uptake – inhibitors of mouse SR-BI mediated HDL lipid uptake; Q61009; ldlA[mSR-BI] CHO cells, DiI-HDL uptake fluorescence, 3 h; inhibition, % at 12.5 µM; 320,000 compounds, 0.96% hits;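 active means mean replicate inhibition of at least 70% and a set share of replicates each scoring 70 or more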;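 further: 0% = median of neutral control wells and 100% = median of positive control wells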
# Target sequence (Q61009 whole entry, looked up): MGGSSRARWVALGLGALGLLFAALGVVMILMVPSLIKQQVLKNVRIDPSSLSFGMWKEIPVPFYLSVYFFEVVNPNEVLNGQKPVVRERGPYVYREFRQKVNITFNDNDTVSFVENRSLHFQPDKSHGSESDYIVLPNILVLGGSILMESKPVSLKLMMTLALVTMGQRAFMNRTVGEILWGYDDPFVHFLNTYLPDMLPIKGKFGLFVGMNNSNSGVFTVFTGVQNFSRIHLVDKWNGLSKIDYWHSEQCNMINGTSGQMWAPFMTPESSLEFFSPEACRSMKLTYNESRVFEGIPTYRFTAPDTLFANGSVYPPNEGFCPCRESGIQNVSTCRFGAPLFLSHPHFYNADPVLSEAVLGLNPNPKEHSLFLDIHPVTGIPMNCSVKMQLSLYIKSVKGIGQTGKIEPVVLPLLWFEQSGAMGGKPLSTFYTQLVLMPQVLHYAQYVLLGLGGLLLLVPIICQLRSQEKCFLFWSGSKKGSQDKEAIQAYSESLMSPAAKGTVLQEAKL
# ATG4B inhibitor – blocks human ATG4B protease cleavage of LC3 substrate | inhibition, % at 8.33 µM | AID 504462 | ATG4B cleavage of LC3-PLA2, NBD-HPC fluorescence, 1 h | 340,000 compounds, 0.51% hits; in the data active means inhibition above about 40%
# Numbers without * were called inactive; / = no result given.
SMILES,CAL PDZ FP-1,CAL PDZ FP-2,SR-BI DiI-HDL act,SR-BI HDL uptake,ATG4B inhibitor
N#CCCN(Cc1cccnc1)C(=S)NC(=O)c1ccccc1,88.8*,-0.5,-3.0,3.0,-1.8
CCC1CCCCN1C(=O)C1CC(c2cc(Cl)c(OC)cc2OC)=NO1 (configuration not stated),-3.5,-0.5,-60.1,60.1,4.4
Cc1cc(C(=O)NNC(=O)c2cccc(C(F)(F)F)c2)no1,45.0*,-0.6,-0.2,0.2,-2.4
COc1cc(OC)c(C2=NOC(C(=O)N3CCCc4ccccc43)C2)cc1Cl (configuration not stated),-3.8,-2.0,-81.4,81.4*,13.9
CCOC(=O)c1nnsc1N,/,-1.2,1.7,-1.7,8.3
Cc1cccnc1NC(=O)CCNC(=O)c1ccccc1Cl,-0.9,-1.4,36.0,-36.0,-4.2
O=C1CCC(C(=O)O)N1 (configuration not stated),-4.6,-0.4,14.0,-14.0,-7.2
CCN(CC)S(=O)(=O)c1cccc(C(=O)Nc2cc(C)cc(C)c2)c1,1.4,-1.7,-76.7,76.7*,-11.9
CCN1CCN(c2ccc(S(=O)(=O)N3CCOCC3)cc2NC(=O)C2CCC(C(C)(C)C)CC2)CC1 (configuration not stated),72.7*,-0.8,54.3,-54.3,-4.6
CCOc1ccc(C(=O)Nc2nnc(C)s2)cc1OCC,0.5,-2.0,-61.1,61.1,0.4
Cc1c(CNCCc2ccccc2Cl)c(C(=O)O)c(C)n1-c1ccccc1,-4.0,-0.1,169.1*,-169.1,-0.4
C[C@]12C[C@H](O)[C@H]3[C@@H](CCC4=CC(=O)CC[C@@]43C)[C@@H]1CC[C@@H]2C(=O)CO,-3.7,-0.4,87.2*,-5.6,-0.4
Cc1ccc(NC(=O)CN2CCCC2c2cccn2C)c(Br)c1 (configuration not stated),38.7*,-0.6,-26.8,26.8,1.5
COc1ccc(C2CN=NC23CCCc2ccccc2C3=O)cc1 (configuration not stated),56.9*,-1.4,30.6,-30.6,-2.1
Cn1c(CC(=O)Nc2ccccc2F)nnc1SCC(=O)Nc1ccccc1Br,41.8*,-1.0,-2.4,2.4,0.4
Cc1ccc(SCc2nc(N)nc(Nc3ccccc3C)n2)c(C)c1,-0.7,-2.0,0.2,-0.2,-11.1
Cn1c(SCc2cccc(C(F)(F)F)c2)nnc1-c1ccco1,1.0,-2.5,164.0*,-164.0,-6.2
O=C(Nc1ccc(Br)c(Cl)c1)c1ccco1,46.3*,/,-18.7,18.7,-8.9
O=C1C=C(Nc2ccccc2)c2ccccc2C1=O,-3.0,-1.3,-34.4,34.4,12.2
CCOC(=O)c1cc([N+](=O)[O-])sc1NC(=O)CC,1.3,-0.3,/,/,-3.8
O=c1c2ccccc2oc2cc(Br)ccc12,89.3*,-1.0,28.3,-28.3,-2.1
C=CCC(C#Cc1ccccc1)[N+](C)(C)CC=C (configuration not stated),/,1.2,12.9,-13.0,4.0
Cc1ccc(C)c(NC(=O)CCc2nnc3ccc(N4CCCCC4)nn23)c1,-5.3,-1.8,-1.3,1.3,0.2
Cc1nn(CC(=O)Nc2ccccc2)c(=O)c2ccccc12,7.1,-0.9,-5.9,5.9,-5.9
O=[N+]([O-])/C(=C\Nc1ccc(F)cc1F)S(=O)(=O)c1ccccc1,0.4,-0.2,6.1,-6.1,-3.3
O=C(N/N=C/c1cn(-c2ccccc2)nc1-c1ccc(F)cc1)c1ccc(Br)o1,-0.6,-0.7,-87.0,87.0*,-1.3
O=C(Nc1ccc2c(c1)CCC2)Nc1ccccc1F,-0.8,-0.2,-17.9,17.9,-6.3
CC1CN(c2nc3ccccn3c(=O)c2/C=C(\C#N)S(=O)(=O)c2ccccc2)CC(C)O1 (configuration not stated),-4.9,-2.9,23.9,-23.9,-7.8
COc1ccc(-n2nc(C(=O)NCC(=O)N3CCN(c4ccccc4F)CC3)c3ccccc3c2=O)cc1OC,/,-2.8,/,/,-2.9
c1cncc(CSc2ccc(-c3ccc4c(c3)OCO4)nn2)c1,46.2*,-2.4,0.5,-0.5,-1.2
